According to article PMC3176992 (Molecular psychiatry, 2010):
Numbering of substitutions follows the chain as printed. Entries after “also recorded” stand apart in the source; their conditions may differ. Peptide text beside a SMILES is read from it. * marks the point of attachment. Cbz = O=C(OCc1ccccc1)*

B1: DISC1 ΔTNIK: DISC1 with amino acids 329–350 deleted, expressed from plasmid (protein)
chain: MPGGGPQGAPAAAGGGGVSHRAGSRDCLPPAACFRRRRLARRPGYMRSSTGPGIGFLSPAVGTLFRFPGGVSGEESHHSESRARQCGLDSRGLLVRSPVSKSAAAPTVTSVRGTSAHFGIQLRGGTRLPDRLSWPCGPGSAGWQQEFAAMDSSETLDASWEAACSDGARRVRAAGSLPSAELSSNSCSPGCGPEVPPTPPGSHSAFTSSFSFIRLSLGSAGERGEAEGCPPSREAESHCQSPQEMGAKAASLDGPHEDPRCLSRPFSLLATRVSADLAQAARNSSRPERDMHSLPDMDPGSSSSLDPSLAGCGGDGSSGSGDAHSWDTISLRLKLQKLQEDAVENDDYDKAETLQQRLEDLEQEKISLHFQLPSRQPALSSFLGHLAAQVQAALRRGATQQASGDDTHTPLRMEPRLLEPTAQDSLHVSITRRDWLLQEKQQLQKEIEALQARMFVLEAKDQQLRREIEEQEQQLQWQGCDLTPLVGQLSLGQLQEVSKALQDTLASAGQIPFHAEPPETIRSLQERIKSLNLSLKEITTKVCMSEKFCSTLRKKVNDIETQLPALLEAKMHAISGNHFWTAKDLTEEIRSLTSEREGLEGLLSKLLVLSSRNVKKLGSVKEDYNRLRREVEHQETAYETSVKENTMKYMETLKNKLCSCKCPLLGKVWEADLEACRLLIQSLQLQEARGSLSVEDERQMDDLEGAAPPIPPRLHSEDKRKTPLKVLEEWKTHLIPSLHCAGGEQKEESYILSAELGEKCEDIGKKLLYLEDQLHTAIHSHDEDLIQSLRRELQMVKETLQAMILQLQPAKEAGEREAAASCMTAGVHEAQA
modifications: left off: Myc, end not stated, kept
B2: DISC1 AS1: DISC1 containing the mutation VLR336–338AAA, expressed from plasmid (protein)
chain: MPGGGPQGAPAAAGGGGVSHRAGSRDCLPPAACFRRRRLARRPGYMRSSTGPGIGFLSPAVGTLFRFPGGVSGEESHHSESRARQCGLDSRGLLVRSPVSKSAAAPTVTSVRGTSAHFGIQLRGGTRLPDRLSWPCGPGSAGWQQEFAAMDSSETLDASWEAACSDGARRVRAAGSLPSAELSSNSCSPGCGPEVPPTPPGSHSAFTSSFSFIRLSLGSAGERGEAEGCPPSREAESHCQSPQEMGAKAASLDGPHEDPRCLSRPFSLLATRVSADLAQAARNSSRPERDMHSLPDMDPGSSSSLDPSLAGCGGDGSSGSGDAHSWDTLLRKWEPAAADCLLRNRRQMEVISLRLKLQKLQEDAVENDDYDKAETLQQRLEDLEQEKISLHFQLPSRQPALSSFLGHLAAQVQAALRRGATQQASGDDTHTPLRMEPRLLEPTAQDSLHVSITRRDWLLQEKQQLQKEIEALQARMFVLEAKDQQLRREIEEQEQQLQWQGCDLTPLVGQLSLGQLQEVSKALQDTLASAGQIPFHAEPPETIRSLQERIKSLNLSLKEITTKVCMSEKFCSTLRKKVNDIETQLPALLEAKMHAISGNHFWTAKDLTEEIRSLTSEREGLEGLLSKLLVLSSRNVKKLGSVKEDYNRLRREVEHQETAYETSVKENTMKYMETLKNKLCSCKCPLLGKVWEADLEACRLLIQSLQLQEARGSLSVEDERQMDDLEGAAPPIPPRLHSEDKRKTPLKVLEEWKTHLIPSLHCAGGEQKEESYILSAELGEKCEDIGKKLLYLEDQLHTAIHSHDEDLIQSLRRELQMVKETLQAMILQLQPAKEAGEREAAASCMTAGVHEAQA
modifications: left off: Myc, end not stated, kept
B3: DISC1 WT: wild-type human DISC1 expressed from plasmid (protein)
chain: B2 chain with A336V, A337L, A338R
modifications: left off: Myc, end not stated, kept

Tests used:
[1] = system: TNIK; test: TNIK level and phosphorylation in primary hippocampal neurons; type: cell-based, rat; settings: 10 µM MG132 or 25 µg/ml leupeptin for 7 h, then 10 µM peptide 40 min; N=4
[2] = system: GluR1; test: GluR1 level in primary hippocampal neurons; type: cell-based, rat; settings: 10 µM MG132 or 25 µg/ml leupeptin for 7 h, then 10 µM peptide 40 min; N=4
[3] = system: PSD-95; test: PSD-95 level in primary hippocampal neurons; type: cell-based, rat; settings: 10 µM MG132 or 25 µg/ml leupeptin for 7 h, then 10 µM peptide 40 min; N=4
[4] = system: HA-TNIK; test: Co-immunoprecipitation of DISC1 with TNIK from HEK293 cells; type: binding, human; settings: HA-TNIK and Myc-DISC1 construct coexpressed in HEK293 cells
Method in brief: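 HEK293 cells in DMEM with 10% heat-inactivated FBS, seeded at 40–80% density and transfected 24 h later (Lipofectamine 2000). Lysed in co-IP buffer (50 mM Tris-Cl pH 7.5, 150 mM NaCl, 1 mM EDTA, 1% Triton X-100) with protease/phosphatase inhibitors, 30 min at 4 °C, then cleared at 12000 g. Protein G beads loaded with 1–3 µg antibody for 1 h, incubated with lysate 2 h to overnight at 4 °C, washed, and run on 4–12% Bis-Tris gels for western blot.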

[5] = system: TNIK in NIH3T3 cells; test: TNIK-induced cell rounding assay; type: cell-based; settings: for inhibition of TNIK-induced cell rounding: NIH3T3 cells co-transfected with HA-TNIK WT and DISC1 construct
Method in brief: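 NIH3T3 cells in DMEM with 10% heat-inactivated FBS, seeded at 40–80% density and co-transfected 24 h later (Lipofectamine 2000) with HA-tagged TNIK and Myc-tagged DISC1 constructs. Immunofluorescence staining with anti-HA/anti-Myc antibodies. Rounding was scored as cell length-to-breadth ratio measured from TNIK (HA) staining.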

Row | Molecule | dephosphorylation of TNIK at S769, with inhibitor pretreatment [1] | DISCpep-WT-tat-induced loss of GluR1, with inhibitor pretreatment [2] | DISCpep-WT-tat-induced loss of PSD-95, with inhibitor pretreatment [3] | inhibition of TNIK-induced cell rounding [5] | further results
1 | CC(C)C[C@@H](C=O)NC(=O)[C@H](CC(C)C)NC(=O)[C@H](CC(C)C)NC(=O)OCc1ccccc1 [MG132] (Cbz-Leu-Leu-Leu-aldehyde) | neither affected by MG132 or leupeptin | a reciprocal effect observed for GluR1; also recorded: GluR1 degradation still occurred | blocked by MG132; also recorded: rescued | – | dephosphorylation of TNIK at S764, with inhibitor pretreatment [1]: not affected by MG132
2 | CC(=O)N[C@@H](CC(C)C)C(=O)N[C@@H](CC(C)C)C(=O)N[C@H](C=O)CCCNC(=N)N [leupeptin] | neither affected by MG132 or leupeptin | a reciprocal effect observed for GluR1; also recorded: rescued | not leupeptin | – | –
3 | B1 | – | – | – | – | interaction with TNIK (co-IP) ([4]; listed as Myc-DISC1 ΔTNIK): abolition of interaction with TNIK
4 | B2 | – | – | – | could not inhibit TNIK in cell-based assays | interaction with TNIK (co-IP) ([4]; listed as Myc-DISC1 AS1): only showed a weak interaction with TNIK
5 | B3 | – | – | – | unable to induce cell rounding; also recorded: inhibits TNIK-induced cell rounding | length-to-breadth ratio of cells ([5]; NIH3T3 cells, co-expressed with TNIK, versus empty vector, N>30): significantly increased the average length-to-breadth ratio of a cell; interaction with TNIK (co-IP) [4]: co-immunoprecipitates with HA-TNIK
